Assay results reported in ChEMBL document CHEMBL5030540 (J Med Chem, 2021).
Calls of active or inactive are those of the source.

How the values were obtained:
Mu-type opioid receptor [1] = molecular target: T1, Mu-type opioid receptor (Homo sapiens, UniProt P35372); experiment: Agonist activity at human MOR expressed in HEK293T cells assessed as inhibition of forskolin-stimulated cAMP accumulation incubated for 30 mins by Glo-sensor cAMP assay; format: functional, cell-based
Summary of the method: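 HEK293T cells transiently co-transfected with human MOR and a luciferase-based cAMP biosensor. Gαi-mediated cAMP inhibition read by luminescence. EC50 given as pEC50 ± SEM, triplicate runs.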

Mu-type opioid receptor [2] = molecular target: T1, Mu-type opioid receptor; experiment: Agonist activity at human MOR expressed in HEK-293T cells assessed as inhibition of forskolin-stimulated cAMP accumulation incubated for 30 mins by Glo-sensor cAMP assay relative to DAMGO; format: functional, cell-based; conditions: HEK293T
Summary of the method: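 HEK293T cells transiently co-transfected with human MOR and a luciferase-based cAMP biosensor. Gαi-mediated cAMP inhibition read by luminescence. […] EC50 given as pEC50 ± SEM, triplicate runs.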

Mu-type opioid receptor [3] = molecular target: T1, Mu-type opioid receptor; experiment: Agonist activity at human MOR receptor expressed in HTLA cells co-expressing TEV-fused-beta-arrestin2 assessed as induction of beta-arrestin2 recruitment by Tango assay relative to DAMGO; format: functional, cell-based
Summary of the method: (§1)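 HTLA cells expressing TEV-fused β-arrestin2 transiently transfected with a human MOR Tango construct. β-arrestin2 recruitment measured. […] Mean pEC50 ± SEM and Emax% ± SEM from triplicate runs.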

Mu-type opioid receptor [4] = molecular target: T1, Mu-type opioid receptor; experiment: Agonist activity at human MOR receptor expressed in HTLA cells co-expressing TEV-fused-beta-arrestin2 assessed as induction of beta-arrestin2 recruitment by Tango assay; format: functional, cell-based; summary of the method: as §1
Mu-type opioid receptor [5] = molecular target: T1, Mu-type opioid receptor; experiment: Agonist activity at human MOR expressed in CHO-K1 cells co-expressing beta-arrestin2 assessed as beta-arrestin2 EFC recruitment measured after 90 mins by PathHunter assay; format: functional, cell-based
Summary of the method: (§2)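 CHO-K1 cells stably expressing human μOR grown to confluency and seeded overnight at 37 °C, 5% CO2. 5× dilution series of compound in Opti-MEM added for 90 min at 37 °C. Detection reagent then added for 60 min at room temperature in the dark, and chemiluminescence read.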

Mu-type opioid receptor [6] = molecular target: T1, Mu-type opioid receptor; experiment: Agonist activity at human MOR expressed in CHO-K1 cells co-expressing beta-arrestin2 assessed as beta-arrestin2 EFC recruitment measured after 90 mins by PathHunter assay relative to control; format: functional, cell-based; summary of the method: as §2
Mu-type opioid receptor [7] = molecular target: T1, Mu-type opioid receptor; experiment: Displacement of [3H]-DAMGO from mu opioid receptor (unknown origin) expressed in CHO cells at 10 uM; format: cell-based
Mu-type opioid receptor [8] = molecular target: T1, Mu-type opioid receptor; experiment: Partial agonist activity at human MOR expressed in HEK293T cells co-expressing Galpha-RLuc8:Gbeta:Ggamma-GFP2 assessed as maximal Gi-1 activation measured after 15 mins by BRET assay relative to control; format: functional, cell-based; conditions: filed as partial agonist
[9] = molecular target: GABA-A receptor; anion channel (Rattus norvegicus) (UniProt O09028+P15431+P18506+P18508+P19969+P20236+P23574+P23576+P28471+P28473+P30191+P62813+P63079+P63138+Q91ZM7+Q9ES14); experiment: Partial agonist activity at GABAA receptor in rat brain slice assessed as induction of receptor-mediated inhibitory postsynaptic current at 10 uM by Whole cell electrophysiology; format: tissue-based; conditions: filed as partial agonist
Summary of the method: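 Horizontal VTA slices (200 μm) from male Sprague–Dawley rats. Whole-cell voltage clamp at −70 mV, 33 °C, KCl internal. GABAA IPSCs isolated with 10 μM DNQX and evoked by paired pulses every 10 s. Drug (10 μM) bath applied. Mean IPSC amplitude at minutes 4–7 of drug compared with the 4 min baseline.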

[10] = molecular target: Voltage-dependent L-type calcium channel subunit alpha-1C (Rattus norvegicus, UniProt P22002); experiment: Displacement of [3H]Diltiazem from Cav1.2 in rat brain at 10 uM incubated for 120 mins by radiometric scintillation counting analysis; format: tissue-based; conditions: 2 h
Voltage-dependent L-type calcium channel subunit alpha-1C, sequence (P22002 whole entry): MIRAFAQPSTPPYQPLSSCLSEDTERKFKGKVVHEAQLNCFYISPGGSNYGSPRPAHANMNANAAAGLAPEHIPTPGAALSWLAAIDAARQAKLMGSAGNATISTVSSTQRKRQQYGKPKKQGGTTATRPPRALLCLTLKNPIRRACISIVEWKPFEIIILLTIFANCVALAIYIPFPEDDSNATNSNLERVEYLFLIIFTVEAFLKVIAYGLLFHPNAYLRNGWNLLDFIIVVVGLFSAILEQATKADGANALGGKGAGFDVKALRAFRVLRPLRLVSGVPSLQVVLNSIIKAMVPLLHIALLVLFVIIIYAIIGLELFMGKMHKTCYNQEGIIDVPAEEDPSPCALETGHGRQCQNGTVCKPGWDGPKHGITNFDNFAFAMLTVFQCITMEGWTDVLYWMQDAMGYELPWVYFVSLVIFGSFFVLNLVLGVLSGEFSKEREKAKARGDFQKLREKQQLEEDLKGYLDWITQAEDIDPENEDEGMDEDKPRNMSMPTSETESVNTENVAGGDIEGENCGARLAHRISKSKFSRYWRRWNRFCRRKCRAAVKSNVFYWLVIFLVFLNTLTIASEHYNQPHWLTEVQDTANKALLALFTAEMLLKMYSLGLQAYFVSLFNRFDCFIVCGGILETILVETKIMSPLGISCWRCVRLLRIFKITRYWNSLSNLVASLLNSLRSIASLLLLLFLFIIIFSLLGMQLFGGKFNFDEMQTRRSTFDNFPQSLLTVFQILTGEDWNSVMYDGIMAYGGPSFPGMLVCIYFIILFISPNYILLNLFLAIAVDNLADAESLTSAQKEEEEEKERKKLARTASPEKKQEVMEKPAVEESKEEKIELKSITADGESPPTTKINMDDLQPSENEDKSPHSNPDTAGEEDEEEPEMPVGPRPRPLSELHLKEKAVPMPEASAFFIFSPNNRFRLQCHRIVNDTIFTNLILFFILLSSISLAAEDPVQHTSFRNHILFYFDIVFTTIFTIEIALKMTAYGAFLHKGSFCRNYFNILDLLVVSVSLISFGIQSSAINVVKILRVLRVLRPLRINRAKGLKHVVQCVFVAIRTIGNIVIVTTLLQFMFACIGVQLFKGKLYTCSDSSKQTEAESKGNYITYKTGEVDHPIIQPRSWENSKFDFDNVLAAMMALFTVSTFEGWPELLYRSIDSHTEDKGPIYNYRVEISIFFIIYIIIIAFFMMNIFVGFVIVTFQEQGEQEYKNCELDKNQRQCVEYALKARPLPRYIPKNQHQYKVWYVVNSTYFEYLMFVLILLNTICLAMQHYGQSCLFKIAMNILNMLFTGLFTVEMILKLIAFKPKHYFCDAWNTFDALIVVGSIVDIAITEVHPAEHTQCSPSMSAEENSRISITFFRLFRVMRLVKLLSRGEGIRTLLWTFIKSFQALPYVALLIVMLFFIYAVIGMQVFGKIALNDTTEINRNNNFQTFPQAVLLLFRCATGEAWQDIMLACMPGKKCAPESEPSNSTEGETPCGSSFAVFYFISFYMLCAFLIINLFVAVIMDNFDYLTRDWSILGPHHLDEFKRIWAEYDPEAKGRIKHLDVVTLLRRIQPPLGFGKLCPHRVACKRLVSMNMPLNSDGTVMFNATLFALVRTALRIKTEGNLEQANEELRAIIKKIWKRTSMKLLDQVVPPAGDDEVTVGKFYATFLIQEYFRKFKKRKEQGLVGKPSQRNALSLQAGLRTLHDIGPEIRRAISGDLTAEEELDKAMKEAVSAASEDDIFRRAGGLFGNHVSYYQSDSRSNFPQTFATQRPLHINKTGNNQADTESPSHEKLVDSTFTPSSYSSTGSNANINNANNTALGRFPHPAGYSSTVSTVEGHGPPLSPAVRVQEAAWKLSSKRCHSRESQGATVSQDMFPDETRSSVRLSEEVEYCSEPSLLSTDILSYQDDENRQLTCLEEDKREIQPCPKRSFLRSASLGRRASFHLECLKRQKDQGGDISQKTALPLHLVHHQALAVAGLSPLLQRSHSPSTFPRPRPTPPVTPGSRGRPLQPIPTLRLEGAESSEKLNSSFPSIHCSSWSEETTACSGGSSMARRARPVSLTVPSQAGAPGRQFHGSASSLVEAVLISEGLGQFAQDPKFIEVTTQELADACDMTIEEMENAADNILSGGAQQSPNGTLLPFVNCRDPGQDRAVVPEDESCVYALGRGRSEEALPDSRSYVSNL

[11] = Toxicity in C57BL/6 mouse model assessed as hyperlocomotion at 15 times of ED50 for antinociceptive effect; conditions: in vivo
Summary of the method: (§3)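 Mice habituated 60 min in sealed CLAMS cages, dosed sc, and confined 5 min later. Respiration rate measured by pressure transducer and ambulation by infrared beam breaks, every 20 min. […] Expressed as % vehicle. Two-way ANOVA with Dunnett's test.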

Mu-type opioid receptor [12] = molecular target: T1, Mu-type opioid receptor; experiment: Partial agonist activity at human MOR expressed in HEK293T cells co-expressing Galpha-RLuc8:Gbeta:Ggamma-GFP2 assessed as Galpha-i/o activation measured after TRUPATH assay; format: functional, cell-based; conditions: filed as partial agonist
[13] = molecular target: Mu-type opioid receptor (Mus musculus) (UniProt P42866); experiment: Partial agonist activity at mouse MOR expressed in HEK293T cells assessed as Nb33 recruitment by BRET assay relative to control; format: functional, cell-based
Mu-type opioid receptor (Mus musculus), sequence (P42866 whole entry): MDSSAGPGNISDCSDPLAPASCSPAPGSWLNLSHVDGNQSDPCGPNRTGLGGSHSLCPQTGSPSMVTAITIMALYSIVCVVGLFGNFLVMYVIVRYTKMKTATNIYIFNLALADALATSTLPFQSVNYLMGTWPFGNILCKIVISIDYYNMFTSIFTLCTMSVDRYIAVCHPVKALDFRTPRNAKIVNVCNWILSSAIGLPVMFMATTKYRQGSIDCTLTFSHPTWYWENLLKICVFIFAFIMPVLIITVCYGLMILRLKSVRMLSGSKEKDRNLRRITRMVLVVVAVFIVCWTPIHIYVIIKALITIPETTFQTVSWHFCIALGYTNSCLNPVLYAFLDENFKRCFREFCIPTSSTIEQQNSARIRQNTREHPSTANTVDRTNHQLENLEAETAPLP
Summary of the method: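 HEK293T cells transfected with murine MOR-NanoLuc (1 μg) and Nb33-Venus (4 μg) using PEI and used 48 h later. Cells in PBS given coelenterazine H (5 μM), ligand added at 5 min, BRET read 10 min later. Three-parameter fit; ≥3 independent trials in triplicate.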

Mus musculus [14] = experiment: Antinociceptive activity in sc dosed C57BL/6 mouse model assessed as increase in tail withdrawal latency measured at 20 mins by […] withdrawal assay; format: functional; conditions: C57BL/6, sc
Summary of the method: (§4)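 C57BL/6J mice given compound sc or po. 55 °C warm-water tail withdrawal with baseline latency taken first, then measured every 10 min, 15 s cutoff. % antinociception = 100 × (test − baseline)/(15 − baseline). sc doses 1, 3, 10 mg/kg (n = 8). po dose 10 mg/kg (n = 13). ED50 with 95% CI.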

Mus musculus [15] = experiment: Antinociceptive activity in sc dosed C57BL/6 MOR knock out mouse model assessed as increase in tail withdrawal latency measured at 20 mins by radiant heat withdrawal assay; format: functional, organism-based
Mus musculus [16] = experiment: Antinociceptive activity in C57BL/6 mouse model assessed as measuring increase in tail withdrawal latency at 10 mg/kg, po at 55 degC measured at 30 mins peak time point by […] withdrawal assay; format: functional; conditions: 0.5 h; summary of the method: as §4
[17] = Toxicity in C57BL/6 mouse model assessed as conditioned place preference at 15 mg/kg, sc; format: organism-based; conditions: in vivo
Summary of the method: (§5)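 Counterbalanced two-compartment place conditioning in C57BL/6J mice. […] Time on drug-paired side over a 20 min test compared with preconditioning by Welch-corrected t test.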

[18] = Toxicity in C57BL/6 mouse model assessed as conditioned place aversion at 15 mg/kg, sc; format: organism-based; conditions: in vivo; summary of the method: as §5
[19] = Toxicity in C57BL/6 mouse model assessed as conditioned place preference at 10 mg/kg, IP; format: organism-based; conditions: in vivo; summary of the method: as §5
[20] = Toxicity in C57BL/6 mouse model assessed as charcoal distance travel at 15 mg/kg, sc measured after 3 hrs by gastrointestinal transit assay (reference value: 29.5 +/- 1 cm); format: organism-based; conditions: in vivo
[21] = Toxicity in C57BL/6 mouse model assessed as respiratory depression at 15 times of ED50 for antinociceptive effect; conditions: in vivo; summary of the method: as §3
Mus musculus [22] = experiment: Antinociceptive activity in C57BL/6 mouse model assessed as measuring increase in tail withdrawal latency at 10 mg/kg, sc at 55 degC measured at 20 mins peak time point by […] withdrawal assay; format: functional; summary of the method: as §4

T1 sequence (P35372 whole entry): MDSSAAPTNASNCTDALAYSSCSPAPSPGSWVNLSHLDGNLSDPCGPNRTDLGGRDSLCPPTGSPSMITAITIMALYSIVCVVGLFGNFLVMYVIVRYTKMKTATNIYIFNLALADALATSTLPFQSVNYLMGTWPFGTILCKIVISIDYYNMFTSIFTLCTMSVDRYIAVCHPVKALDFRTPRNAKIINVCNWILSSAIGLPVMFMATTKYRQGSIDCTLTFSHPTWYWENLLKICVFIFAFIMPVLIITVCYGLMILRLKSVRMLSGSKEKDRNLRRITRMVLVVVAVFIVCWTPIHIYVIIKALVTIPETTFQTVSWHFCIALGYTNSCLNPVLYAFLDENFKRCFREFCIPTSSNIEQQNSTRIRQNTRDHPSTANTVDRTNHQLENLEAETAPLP

Question: What does the source list for `CC[C@@H]1CN2CCc3c([nH]c4cccc(-c5ccccc5)c34)[C@@H]2C[C@@H]1/C(=C\OC)C(=O)OC`?
Answer: EC50 (Mu-type opioid receptor [1]): 83.2 nM; Emax (Mu-type opioid receptor [2]; filed as agonist): 46.1%; Emax (Mu-type opioid receptor [3]; HTLA230): < 20%

Question: Which EC50 (Mu-type opioid receptor [1]) does the source give for `CC[C@@H]1CN2CC[C@@]3(O)C(=Nc4cccc(-c5ccoc5)c43)[C@@H]2C[C@@H]1/C(=C\OC)C(=O)OC` here?
Answer: 7.25 nM

Question: What about the Emax (Mu-type opioid receptor [2]; filed as partial agonist) of the same compound?
Answer: 106%

Question: And the EC50 (Mu-type opioid receptor [4])?
Answer: 11000 nM

Question: And the Emax (Mu-type opioid receptor [3]; HTLA230, filed as partial agonist)?
Answer: 45%

Question: And the Emax (Mu-type opioid receptor [5])?
Answer: 31%

Question: And the Emax (Mu-type opioid receptor [6])?
Answer: < 20%

Question: And the Ki (Mu-type opioid receptor [7])?
Answer: 6 nM

Question: What about the Emax (Mu-type opioid receptor [8]) of the same compound?
Answer: 60%

Question: And the Activity [9]?
Answer: Active

Question: And the Activity [10]?
Answer: Active

Question: And the Activity [11]?
Answer: Non-Toxic

Question: What about the Activity (Mu-type opioid receptor [12]) of the same compound?
Answer: Active

Question: And the Emax [13]?
Answer: 20%

Question: What about the ED50 (Mus musculus [14]) of the same compound?
Answer: 3.05 mg/kg

Question: And the Activity (Mus musculus [15])?
Answer: Active

Question: And the MPE (Mus musculus [16])?
Answer: 87%

Question: And the Activity [17]?
Answer: Non-Toxic

Question: And the Activity [18]?
Answer: Non-Toxic

Question: What about the Activity [19] of the same compound?
Answer: Toxic

Question: And the Activity [20]?
Answer: 30.8 cm

Question: What about the Activity [21] of the same compound?
Answer: Non-Toxic

Question: What about the MPE (Mus musculus [22]) of the same compound?
Answer: 100%

Question: For `CC[C@@H]1CN2CC[C@@]3(O)C(=Nc4c(-c5ccccc5)ccc(OC)c43)[C@@H]2C[C@@H]1/C(=C\OC)C(=O)OC`, which EC50 (Mu-type opioid receptor [1]) is on record?
Answer: 17500 nM

Question: And the Emax (Mu-type opioid receptor [2])?
Answer: < 20%

Question: What about the Emax (Mu-type opioid receptor [3]; HTLA230) of the same compound?
Answer: < 20%

Question: For `CC[C@@H]1CN2CC[C@@]3(O)C(=Nc4ccc(C)c(OC)c43)[C@@H]2C[C@@H]1/C(=C\OC)C(=O)OC`, which EC50 (Mu-type opioid receptor [1]) is on record?
Answer: 30.3 nM

Question: And the Emax (Mu-type opioid receptor [2]; filed as agonist)?
Answer: 9.58%

Question: What about the Emax (Mu-type opioid receptor [3]; HTLA230) of the same compound?
Answer: < 20%

Question: For `CC[C@@H]1CN2CCc3c([nH]c4ccc(-c5ccccc5)c(OC)c34)[C@@H]2C[C@@H]1/C(=C\OC)C(=O)OC`, which EC50 (Mu-type opioid receptor [1]) is on record?
Answer: 3760 nM

Question: What about the Emax (Mu-type opioid receptor [2]; filed as agonist) of the same compound?
Answer: 73.9%

Question: And the Emax (Mu-type opioid receptor [3]; HTLA230)?
Answer: < 20%

Question: For `CC[C@@H]1CN2CCc3c([nH]c4cccc(OC)c34)[C@@H]2C[C@@H]1/C(=C\OC)C(=O)OC`, which Emax (Mu-type opioid receptor [2]; filed as agonist) is on record?
Answer: 84.7%

Question: And the Emax (Mu-type opioid receptor [3]; HTLA230)?
Answer: < 20%

Question: What does the source list for `CC[C@@H]1CN2CC[C@@]3(O)C(=Nc4ccc(-c5ccccc5)c(OC)c43)[C@@H]2C[C@@H]1/C(=C\OC)C(=O)OC`?
Answer: EC50 (Mu-type opioid receptor [1]): 104 nM; Emax (Mu-type opioid receptor [2]; filed as agonist): 88.7%; Emax (Mu-type opioid receptor [3]; HTLA230): < 20%

Question: For `CC[C@@H]1CN2CCc3c([nH]c4c(C)ccc(OC)c34)[C@@H]2C[C@@H]1/C(=C\OC)C(=O)OC`, which EC50 (Mu-type opioid receptor [1]) is on record?
Answer: 71.4 nM

Question: What about the Emax (Mu-type opioid receptor [2]; filed as agonist) of the same compound?
Answer: 83.9%

Question: And the Emax (Mu-type opioid receptor [3]; HTLA230)?
Answer: < 20%

Question: Which EC50 (Mu-type opioid receptor [1]) does the source give for `CC[C@@H]1CN2CCc3c([nH]c4cccc(C)c34)[C@@H]2C[C@@H]1/C(=C\OC)C(=O)OC` here?
Answer: 82.9 nM

Question: What about the Emax (Mu-type opioid receptor [2]; filed as agonist) of the same compound?
Answer: 97.1%

Question: And the Emax (Mu-type opioid receptor [3]; HTLA230)?
Answer: < 20%

Question: With `CC[C@@H]1CN2CCc3c([nH]c4ccc(-c5ccoc5)c(OC)c34)[C@@H]2C[C@@H]1/C(=C\OC)C(=O)OC` as the compound, how does the EC50 (Mu-type opioid receptor [1]) read?
Answer: 85.9 nM

Question: What about the Emax (Mu-type opioid receptor [2]; filed as agonist) of the same compound?
Answer: 90.8%

Question: And the Emax (Mu-type opioid receptor [3]; HTLA230)?
Answer: < 20%
